The source of these data is ChEMBL document CHEMBL1144984, “Synthesis and antibacterial activity of pyrroloaryl-substituted oxazolidinones” (2003).

Common to all, as to type: functional
Assay [1] has as its system Staphylococcus aureus. Kind of assay: Minimum inhibitory concentration against Staphylococcus aureus OC 4172 in precense of 50% mouse serum. The procedure, abridged:
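Broth microdilution MIC against S. aureus OC 4172 (Smith, methicillin-susceptible) with 50% mouse serum in the medium, to gauge protein binding or serum inactivation. Run by NCCLS methods with linezolid as standard. MIC is the lowest concentration inhibiting visible growth.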

In a further assay the test system is Enterococcus faecalis. In words: Minimum inhibitory concentration against Enterococcus faecalis ATTCC 29212. In outline: (§1)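 Broth microdilution MIC run by National Committee for Clinical Laboratory Standards methods, with linezolid as standard. MIC is the lowest compound concentration inhibiting visible growth.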
The subject of assay [2] is Staphylococcus aureus. In words: Minimum inhibitory concentration against methicillin resistant Staphylococcus aureus OC 2878. The procedure, abridged: (§2)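 Broth microdilution per NCCLS methods; MIC read as the lowest compound concentration inhibiting visible growth. Linezolid run as standard. Strains from a four-strain Gram-positive screening panel: S. aureus OC 2878 is methicillin-resistant, E. faecium OC 3312 is vancomycin-resistant.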

Assay [3] concerns Staphylococcus aureus. In words: Minimum inhibitory concentration against Staphylococcus aureus broth. The procedure, abridged:
as §1

The subject of another assay is Enterococcus faecium. In words: Minimum inhibitory concentration against vancomycin resistant Enterococcus faecium OC 3312. The procedure, abridged:
as §2

The test system of assay [4] is Mus musculus. In words: Effective dose of compound after oral administration in mice with Staphylococcus aureus OC4172 (Smith) was determined. In outline:
(§3)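 Murine model of lethal systemic infection, with compound given orally. ED50 is the dose protecting 50% of mice from death, expressed in mg/kg/day.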

Assay [5] deals with Mus musculus. In words: Effective dose of compound after oral administration in murine model infected with Staphylococcus aureus OC4172 (Smith) was determined. The procedure, abridged: as §3

Converted amounts (≈) assume the structure as drawn.

The term MIC denotes the lowest concentration that inhibits growth of the organism. As for `CC(=O)NC[C@H]1CN(c2ccc(-n3cc4cccnc4c3)c(F)c2)C(=O)O1`, the minimum inhibitory concentration (MIC) against Staphylococcus aureus [1] is 2 µg/mL (≈ 5.43 µM); in the assay on Enterococcus faecalis, 1 µg/mL (≈ 2.71 µM); against Staphylococcus aureus [2], 0.5 µg/mL (≈ 1.36 µM); with Staphylococcus aureus [3], 1 µg/mL (≈ 2.71 µM); against Enterococcus faecium, 1 µg/mL (≈ 2.71 µM).
As usually defined, the ED50 is the dose that gives a 50% effect, or the effect in half of the subjects. A low value points to an effect at a small dose. In the case of `CC(=O)NC[C@H]1CN(c2ccc(N3Cc4ccccc4C3)c(F)c2)C(=O)O1`, the MIC in the assay on Staphylococcus aureus [1] turned out to be 16 µg/mL (≈ 43.3 µM); against Enterococcus faecalis it was 4 µg/mL (≈ 10.8 µM); in the assay with Staphylococcus aureus [2], 1 µg/mL (≈ 2.71 µM); with Staphylococcus aureus [3], 4 µg/mL (≈ 10.8 µM); against Enterococcus faecium it was 4 µg/mL (≈ 10.8 µM). In the assay with Mus musculus [4], this compound had an ED50 above 80 mg/kg/day.
Consider `CCN(Cc1ccccn1)c1ccc(N2C[C@H](CNC(C)=O)OC2=O)cc1F`, for which the MIC with Staphylococcus aureus [1], against Enterococcus faecalis, in the assay on Staphylococcus aureus [3] and against Enterococcus faecium was above 128 µg/mL in each case.
On to `CC(=O)NC[C@H]1CN(c2ccc(-n3cc4cncnc4c3)c(F)c2)C(=O)O1`, for which the minimum inhibitory concentration (MIC) turned out to be 2 µg/mL (≈ 5.41 µM) against Staphylococcus aureus [1]; 1 µg/mL (≈ 2.71 µM) against Enterococcus faecalis; 1 µg/mL (≈ 2.71 µM) in the assay with Staphylococcus aureus [2]; 1 µg/mL (≈ 2.71 µM) against Staphylococcus aureus [3]; 0.5 µg/mL (≈ 1.35 µM) in the assay on Enterococcus faecium.
Consider `CC(=O)NC[C@H]1CN(c2ccc(-n3cc4ccncc4c3)c(F)c2)C(=O)O1`, for which the minimum inhibitory concentration (MIC) against Staphylococcus aureus [1] was determined as 1 µg/mL (≈ 2.71 µM); against Enterococcus faecalis, 1 µg/mL (≈ 2.71 µM); with Staphylococcus aureus [2] it was 0.5 µg/mL (≈ 1.36 µM); with Staphylococcus aureus [3], 0.5 µg/mL (≈ 1.36 µM); with Enterococcus faecium it was 0.5 µg/mL (≈ 1.36 µM).
Turning to `CC(=O)NC[C@H]1CN(c2ccc(N3C(=O)c4ccncc4C3=O)c(F)c2)C(=O)O1`, the MIC in the assay with Staphylococcus aureus [1], with Enterococcus faecalis, in the assay with Staphylococcus aureus [3] and with Enterococcus faecium was above 128 µg/mL throughout.
Turning to `CC(=O)NC[C@H]1CN(c2ccc(N3C(=O)c4cccnc4C3=O)c(F)c2)C(=O)O1`, the MIC in the assay on Staphylococcus aureus [1], in the assay with Enterococcus faecalis, in the assay on Staphylococcus aureus [3] and against Enterococcus faecium was above 128 µg/mL in each case.
Take `CC(=O)NC[C@H]1CN(c2ccc(N3Cc4ncccc4C3=O)c(F)c2)C(=O)O1`: the minimum inhibitory concentration (MIC) against Staphylococcus aureus [1] worked out at 8 µg/mL (≈ 20.8 µM); with Enterococcus faecalis, 16 µg/mL (≈ 41.6 µM); in the assay on Staphylococcus aureus [2], 4 µg/mL (≈ 10.4 µM); against Staphylococcus aureus [3] it was 16 µg/mL (≈ 41.6 µM); against Enterococcus faecium it was 8 µg/mL (≈ 20.8 µM).
On to `CC(=O)NC[C@H]1CN(c2ccc(N3Cc4ccncc4C3)c(F)c2)C(=O)O1`, for which the MIC in the assay with Staphylococcus aureus [1] is 1 µg/mL (≈ 2.7 µM); against Enterococcus faecalis it was 1 µg/mL (≈ 2.7 µM); against Staphylococcus aureus [2], 0.5 µg/mL (≈ 1.35 µM); against Staphylococcus aureus [3] it was 1 µg/mL (≈ 2.7 µM); with Enterococcus faecium, 1 µg/mL (≈ 2.7 µM).
Turning to `CC(=O)NC[C@H]1CN(c2ccc(N3C(=O)c4ccccc4C3=O)c(F)c2)C(=O)O1`, the MIC against Staphylococcus aureus [1] was 128 µg/mL (≈ 322 µM); in the assay on Enterococcus faecalis, 64 µg/mL (≈ 161 µM); against Staphylococcus aureus [2] it was 16 µg/mL (≈ 40.3 µM); against Staphylococcus aureus [3] it was 32 µg/mL (≈ 80.5 µM); in the assay with Enterococcus faecium, 32 µg/mL (≈ 80.5 µM).
For `CCN(Cc1cccnc1)c1ccc(N2C[C@H](CNC(C)=O)OC2=O)cc1F`, the MIC was found to be 32 µg/mL (≈ 82.8 µM) against Staphylococcus aureus [1]; 16 µg/mL (≈ 41.4 µM) in the assay with Enterococcus faecalis; 8 µg/mL (≈ 20.7 µM) against Staphylococcus aureus [2]; 16 µg/mL (≈ 41.4 µM) in the assay on Staphylococcus aureus [3]; 16 µg/mL (≈ 41.4 µM) against Enterococcus faecium.
Regarding `CC(=O)NC[C@H]1CN(c2ccc(N3Cc4cccnc4C3=O)c(F)c2)C(=O)O1`, the minimal inhibitory concentration (MIC) stood at 8 µg/mL (≈ 20.8 µM) against Staphylococcus aureus [1]; 32 µg/mL (≈ 83.3 µM) against Enterococcus faecalis; 8 µg/mL (≈ 20.8 µM) with Staphylococcus aureus [2]; 8 µg/mL (≈ 20.8 µM) with Staphylococcus aureus [3]; 8 µg/mL (≈ 20.8 µM) in the assay on Enterococcus faecium.
In the case of `CC(=O)NC[C@H]1CN(c2ccc(N3Cc4ccccc4C3=O)c(F)c2)C(=O)O1`, the MIC in the assay with Staphylococcus aureus [1] was determined as 16 µg/mL (≈ 41.7 µM); in the assay on Enterococcus faecalis it was 8 µg/mL (≈ 20.9 µM); against Staphylococcus aureus [2] it was 4 µg/mL (≈ 10.4 µM); against Staphylococcus aureus [3], 4 µg/mL (≈ 10.4 µM); against Enterococcus faecium, 8 µg/mL (≈ 20.9 µM).
On to `CC(=O)NC[C@H]1CN(c2ccc(N3Cc4cccnc4C3)c(F)c2)C(=O)O1`, for which the MIC in the assay on Staphylococcus aureus [1] came to 1 µg/mL (≈ 2.7 µM); against Enterococcus faecalis, 0.5 µg/mL (≈ 1.35 µM); in the assay on Staphylococcus aureus [2], 0.25 µg/mL (≈ 0.675 µM); against Staphylococcus aureus [3], 0.5 µg/mL (≈ 1.35 µM); against Enterococcus faecium it was 0.5 µg/mL (≈ 1.35 µM).
Take `CC(=O)NC[C@H]1CN(c2ccc(N3Cc4cncnc4C3)c(F)c2)C(=O)O1`: the minimum inhibitory concentration (MIC) against Staphylococcus aureus [1] is 2 µg/mL (≈ 5.39 µM); in the assay on Enterococcus faecalis, 2 µg/mL (≈ 5.39 µM); in the assay with Staphylococcus aureus [2], 1 µg/mL (≈ 2.69 µM); against Staphylococcus aureus [3] it was 1 µg/mL (≈ 2.69 µM); against Enterococcus faecium, 1 µg/mL (≈ 2.69 µM).
Consider `CC(=O)NC[C@H]1CN(c2ccc(N3CCOCC3)c(F)c2)C(=O)O1` [LINEZOLID], for which the MIC is 1 µg/mL (≈ 2.96 µM) against Staphylococcus aureus [2] and 2 µg/mL (≈ 5.93 µM) in the assay on Enterococcus faecium. In addition, the median effective dose (ED50) in the assay on Mus musculus [5] amounted to 8 mg/kg/day.
